Key:
Mus musculus [1] = experiment: Minimum dose required when administered intraperitoneally in mice as the sodium salt in water in a single dose.; type: functional
Outline: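 The minimum dose giving the cited necrosis level in sc colon 38 tumors (4-8 mm) in BDF1 mice. It was taken from a full dose profile at 1.5-fold intervals, given as a single ip dose of the sodium salt in water. The ceiling was 750 mg/kg or the maximum tolerated dose, defined as the highest dose causing no deaths in 24 h. Tumor histology was read at 24 h.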

MC-38 = experiment: Antitumor activity against the subcutaneously implanted C38 colon tumor in mice.; type: functional, Mus musculus; set-up: concentration or dose not given beside the values
Outline: (§1)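 Colon 38 fragments were implanted sc in BDF1 mice and grown to 4-8 mm diameter. Each mouse then got a single ip dose of the sodium salt in water, with light excluded. Doses rose in 1.5-fold steps up to 750 mg/kg or the maximum tolerated dose. Tumors were removed 24 h later, formalin-fixed, and sections were stained with hematoxylin/eosin. Necrosis was scored: ++ >90%, + 50-90%, − <50%. Groups of five mice, with 2-3 independent determinations per dose.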

Mus musculus [2] = experiment: Compound was evaluated in vivo, for antitumor activity, against the subcutaneously implanted C38 colon tumor in mice; 50-90%
Mus musculus [3] = experiment: Compound was evaluated in vivo, for antitumor activity, against the subcutaneously implanted C38 colon tumor in mice; 50-90%; type: functional; outline: as §1

SMILES | minimum dose giving tumor necrosis (Mus musculus [1]) [mg/kg] | Activity (MC-38) [%] | Activity (Mus musculus [2]) [%] | Activity (Mus musculus [3]) [%]
Cc1cccc2c(=O)c3c(C)ccc(CC(=O)O)c3oc12 | 65 | >90 |  | 
O=C(O)Cc1cccc2c(=O)c3ccc4ccccc4c3oc12 | 65 | >90 |  | 
Cc1ccc2c(=O)c3cccc(CC(=O)O)c3oc2c1C [VADIMEZAN] | 30 | >90 |  | 
Cc1ccc2c(=O)c3cccc(CC(=O)O)c3oc2c1Cl | 100 | >90 |  | 
O=C(O)Cc1cccc2c(=O)c3ccc(Cl)c(Cl)c3oc12 | 100 |  | 50 | 
Cc1ccc2c(=O)c3cccc(C)c3oc2c1CC(=O)O | 45 | >90 |  | 
Cc1c(F)ccc2c(=O)c3cccc(CC(=O)O)c3oc12 | 45 | >90 |  | 
O=C(O)Cc1cccc2c(=O)c3cccc(Cl)c3oc12 | 150 | 90 |  | 
O=C(O)Cc1cccc2c(=O)c3ccc4c(c3oc12)CCC4 | 45 | >90 |  | 
Cc1cc(CC(=O)O)c2oc3c(C)cccc3c(=O)c2c1 | 220 | >90 |  | 
Cc1c(Cl)ccc2c(=O)c3cccc(CC(=O)O)c3oc12 | 30 | >90 |  | 
Cc1cccc2c(=O)c3cccc(CC(=O)O)c3oc12 | 30 | >90 |  | 
O=C(O)Cc1cccc2c(=O)c3ccccc3oc12 | 220 | >90 |  | 
O=C(O)Cc1cccc2c(=O)c3cc4ccccc4cc3oc12 | 330 |  |  | 50
Cc1c(Br)ccc2c(=O)c3cccc(CC(=O)O)c3oc12 | 45 | >90 |  | 
COc1ccc2c(=O)c3cccc(CC(=O)O)c3oc2c1C | 30 | >90 |  | 
Cc1c(N(C)C)ccc2c(=O)c3cccc(CC(=O)O)c3oc12 | 45 |  |  | 
O=C(O)Cc1cccc2c(=O)cc(-c3ccccc3)oc12 [MITOFLAXONE] | 330 | >90 |  | 
